From ChEMBL document CHEMBL2375356, “Design, synthesis and biological evaluation of new classes of thieno[3,2-d]pyrimidinone and thieno[1,2,3]triazine as inhibitor of vascular endothelial growth factor receptor-2 (VEGFR-2)” (Eur J Med Chem, 2013)
The source made the active and inactive calls. The calls are words filed in the database; no cut-off is given here.

How the values were obtained:
HUVEC [1] = assay: cells; details: Homo sapiens, 24 h
[2] = biological target: Vascular endothelial growth factor receptor 1 (Homo sapiens) (UniProt P17948); assay: Inhibition of VEGFR1 phosphorylation in growth factor-stimulated HUVEC
[3] = biological target: Tyrosine-protein kinase transmembrane receptor ROR2 (Homo sapiens) (UniProt Q01974); assay: Inhibition of ROR2 phosphorylation in growth factor-stimulated HUVEC at 3 uM after 24 hrs
[4] = biological target: Tyrosine-protein kinase receptor UFO (Homo sapiens) (UniProt P30530); assay: Inhibition of AXL phosphorylation in growth factor-stimulated HUVEC at 3 uM after 24 hrs
[5] = biological target: T1, Vascular endothelial growth factor receptor 2 (Homo sapiens, UniProt P35968); assay: Inhibition of VEGFR2 phosphorylation in growth factor-stimulated HUVEC at 3 uM after 24 hrs
[6] = biological target: T2, Ephrin type-A receptor 6 (Homo sapiens) (UniProt Q9UF33); assay: Inhibition of EPHA6 phosphorylation in growth factor-stimulated HUVEC at 3 uM after 24 hrs
T2 sequence (whole entry): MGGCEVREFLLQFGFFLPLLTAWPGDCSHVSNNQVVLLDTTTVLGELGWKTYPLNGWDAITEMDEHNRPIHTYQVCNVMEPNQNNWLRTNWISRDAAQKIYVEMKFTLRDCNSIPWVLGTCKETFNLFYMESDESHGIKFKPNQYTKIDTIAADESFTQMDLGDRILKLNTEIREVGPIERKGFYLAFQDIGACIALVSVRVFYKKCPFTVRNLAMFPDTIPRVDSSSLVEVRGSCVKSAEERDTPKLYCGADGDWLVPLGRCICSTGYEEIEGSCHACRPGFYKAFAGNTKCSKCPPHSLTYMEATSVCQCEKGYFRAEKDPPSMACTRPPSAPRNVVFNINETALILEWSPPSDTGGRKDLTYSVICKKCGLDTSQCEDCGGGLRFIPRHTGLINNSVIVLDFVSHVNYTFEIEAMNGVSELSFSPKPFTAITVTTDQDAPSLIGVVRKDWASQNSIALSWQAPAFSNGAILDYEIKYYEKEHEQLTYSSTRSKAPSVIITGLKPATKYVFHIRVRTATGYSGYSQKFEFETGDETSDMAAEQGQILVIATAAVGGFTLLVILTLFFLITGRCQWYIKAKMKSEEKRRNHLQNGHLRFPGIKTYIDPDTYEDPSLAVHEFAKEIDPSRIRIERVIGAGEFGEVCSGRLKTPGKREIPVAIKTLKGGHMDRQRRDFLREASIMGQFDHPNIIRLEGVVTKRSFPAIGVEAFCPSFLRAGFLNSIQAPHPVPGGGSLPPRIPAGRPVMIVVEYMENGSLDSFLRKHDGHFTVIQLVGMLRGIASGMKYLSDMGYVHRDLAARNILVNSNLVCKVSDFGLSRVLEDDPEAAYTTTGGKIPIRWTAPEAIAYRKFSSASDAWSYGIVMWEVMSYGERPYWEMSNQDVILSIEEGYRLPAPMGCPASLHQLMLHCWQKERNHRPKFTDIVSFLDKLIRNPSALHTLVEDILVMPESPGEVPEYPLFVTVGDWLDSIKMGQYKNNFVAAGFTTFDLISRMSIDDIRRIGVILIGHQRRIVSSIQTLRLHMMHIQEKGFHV

[7] = biological target: Tyrosine-protein kinase receptor Tie-1 (Homo sapiens) (UniProt P35590); assay: Inhibition of TIE-1 phosphorylation in growth factor-stimulated HUVEC at 3 uM after 24 hrs
[8] = biological target: Epidermal growth factor receptor (Homo sapiens) (UniProt P00533); assay: Inhibition of EGFR phosphorylation in growth factor-stimulated HUVEC at 3 uM after 24 hrs
[9] = biological target: T3, Tyrosine-protein kinase receptor TYRO3 (Homo sapiens) (UniProt Q06418); assay: Inhibition of DTK phosphorylation in growth factor-stimulated HUVEC at 3 uM after 24 hrs
T3 sequence (whole entry): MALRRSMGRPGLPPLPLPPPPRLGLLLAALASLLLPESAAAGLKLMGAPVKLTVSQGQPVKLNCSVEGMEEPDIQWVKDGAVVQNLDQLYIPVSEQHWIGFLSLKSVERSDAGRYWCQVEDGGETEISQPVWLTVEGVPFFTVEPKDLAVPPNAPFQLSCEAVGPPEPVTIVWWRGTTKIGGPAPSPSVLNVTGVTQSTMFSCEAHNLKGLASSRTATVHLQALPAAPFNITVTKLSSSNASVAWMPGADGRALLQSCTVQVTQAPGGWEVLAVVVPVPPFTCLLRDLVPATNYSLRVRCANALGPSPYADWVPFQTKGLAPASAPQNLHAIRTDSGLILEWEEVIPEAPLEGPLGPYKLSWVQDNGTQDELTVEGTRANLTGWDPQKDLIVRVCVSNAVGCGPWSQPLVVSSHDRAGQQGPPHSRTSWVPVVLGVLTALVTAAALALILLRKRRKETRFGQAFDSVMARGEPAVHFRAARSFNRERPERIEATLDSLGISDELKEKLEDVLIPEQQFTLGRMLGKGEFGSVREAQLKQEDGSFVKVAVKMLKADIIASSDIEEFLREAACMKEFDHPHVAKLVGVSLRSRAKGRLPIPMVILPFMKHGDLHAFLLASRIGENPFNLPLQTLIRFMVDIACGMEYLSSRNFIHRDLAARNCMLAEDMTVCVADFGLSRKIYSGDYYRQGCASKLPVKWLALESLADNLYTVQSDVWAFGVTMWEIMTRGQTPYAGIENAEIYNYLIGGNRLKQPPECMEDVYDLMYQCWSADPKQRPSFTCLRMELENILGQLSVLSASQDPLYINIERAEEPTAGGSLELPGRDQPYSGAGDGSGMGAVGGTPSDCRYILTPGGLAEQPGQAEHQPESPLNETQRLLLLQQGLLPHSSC

[10] = biological target: Vascular endothelial growth factor receptor 1 (Homo sapiens) (UniProt P17948); assay: Inhibition of VEGFR1 phosphorylation in growth factor-stimulated HUVEC at 3 uM after 24 hrs
[11] = biological target: T1, Vascular endothelial growth factor receptor 2; assay: Inhibition of human recombinant VEGFR2
HUVEC [12] = assay: Cytostatic activity against HUVEC assessed as decrease in metabolic activity at 100 uM after 24 hrs by MTT assay relative to control; assay type: ADME, cell-based; set-up: scale not given: the % may be the effect or the level left; details: human
How it was run: (§1)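 Primary HUVEC (passage ≤5) seeded at 20,000 cells/cm² in complete medium; after 24 h, exposed to test agent (0–100 µM) in RPMI 1640 + 2% heat-inactivated FCS for 24 h. MTT 0.4 mg/mL, 37 °C for 3 h; formazan dissolved in DMSO, absorbance read at 570/630 nm. Expressed as % variation vs untreated medium; mean ± SD, n = 3 in triplicate.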

HUVEC [13] = assay: Cytostatic activity against HUVEC assessed as decrease in metabolic activity after 24 hrs by MTT assay; assay type: ADME, cell-based, Homo sapiens
How it was run: as §1

HUVEC [14] = assay: Cytotoxicity against HUVEC assessed as decrease in cell viability at 1 to 100 uM after 24 hrs by Hoechst 33258 staining method; assay type: cell-based; details: human
How it was run: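 HUVEC seeded at 20,000 cells/cm²; after 24 h, treated with test agent (0–100 µM) in RPMI 1640 + 2% FCS for 24 h. Cells lysed by freezing at −80 °C, lysates incubated with Hoechst 33258 for 1 h with agitation. Fluorescence read at ex 360/em 460 nm; expressed as % variation vs untreated; mean ± SD, n = 3 in triplicate.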

HUVEC [15] = assay: Cytostatic activity against HUVEC assessed as decrease in metabolic activity at 1.5 uM after 24 hrs by MTT assay relative to control; assay type: ADME, cell-based; set-up: scale not given: the % may be the effect or the level left; details: human
How it was run: as §1

Chain of Vascular endothelial growth factor receptor 1 (Homo sapiens) (P17948 whole entry): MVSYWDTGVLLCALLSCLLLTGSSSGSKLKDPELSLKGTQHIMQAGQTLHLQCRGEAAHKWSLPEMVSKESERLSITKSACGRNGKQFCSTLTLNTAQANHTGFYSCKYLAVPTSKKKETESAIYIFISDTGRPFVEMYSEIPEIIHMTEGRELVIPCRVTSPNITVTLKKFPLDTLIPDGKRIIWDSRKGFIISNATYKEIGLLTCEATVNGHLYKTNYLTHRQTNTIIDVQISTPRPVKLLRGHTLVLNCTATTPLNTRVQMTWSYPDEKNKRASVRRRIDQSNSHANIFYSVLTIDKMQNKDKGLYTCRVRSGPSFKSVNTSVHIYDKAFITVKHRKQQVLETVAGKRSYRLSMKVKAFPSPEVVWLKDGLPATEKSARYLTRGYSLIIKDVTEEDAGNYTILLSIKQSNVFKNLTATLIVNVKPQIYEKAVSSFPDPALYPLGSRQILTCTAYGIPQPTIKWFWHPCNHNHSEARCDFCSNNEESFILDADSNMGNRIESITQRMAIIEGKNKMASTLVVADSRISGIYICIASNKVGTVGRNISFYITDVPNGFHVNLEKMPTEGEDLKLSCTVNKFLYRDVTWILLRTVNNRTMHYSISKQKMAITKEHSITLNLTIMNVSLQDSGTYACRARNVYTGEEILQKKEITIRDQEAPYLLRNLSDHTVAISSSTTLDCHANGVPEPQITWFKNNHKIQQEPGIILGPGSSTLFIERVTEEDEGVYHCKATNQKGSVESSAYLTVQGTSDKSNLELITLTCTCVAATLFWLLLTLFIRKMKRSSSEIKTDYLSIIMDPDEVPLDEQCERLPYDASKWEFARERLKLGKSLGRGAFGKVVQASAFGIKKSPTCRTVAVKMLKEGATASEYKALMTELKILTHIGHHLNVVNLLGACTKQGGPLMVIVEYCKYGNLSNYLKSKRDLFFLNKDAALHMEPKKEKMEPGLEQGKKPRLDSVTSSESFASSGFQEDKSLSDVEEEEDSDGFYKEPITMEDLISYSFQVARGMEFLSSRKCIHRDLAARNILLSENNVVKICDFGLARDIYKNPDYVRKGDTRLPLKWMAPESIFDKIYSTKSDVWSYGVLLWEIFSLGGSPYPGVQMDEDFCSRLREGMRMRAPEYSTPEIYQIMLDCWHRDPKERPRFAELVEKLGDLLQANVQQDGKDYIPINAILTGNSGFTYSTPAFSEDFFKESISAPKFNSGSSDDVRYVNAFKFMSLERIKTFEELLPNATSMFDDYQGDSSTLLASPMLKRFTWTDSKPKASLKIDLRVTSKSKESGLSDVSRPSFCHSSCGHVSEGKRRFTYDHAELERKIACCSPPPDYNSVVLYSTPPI
T1 sequence (P35968 whole entry): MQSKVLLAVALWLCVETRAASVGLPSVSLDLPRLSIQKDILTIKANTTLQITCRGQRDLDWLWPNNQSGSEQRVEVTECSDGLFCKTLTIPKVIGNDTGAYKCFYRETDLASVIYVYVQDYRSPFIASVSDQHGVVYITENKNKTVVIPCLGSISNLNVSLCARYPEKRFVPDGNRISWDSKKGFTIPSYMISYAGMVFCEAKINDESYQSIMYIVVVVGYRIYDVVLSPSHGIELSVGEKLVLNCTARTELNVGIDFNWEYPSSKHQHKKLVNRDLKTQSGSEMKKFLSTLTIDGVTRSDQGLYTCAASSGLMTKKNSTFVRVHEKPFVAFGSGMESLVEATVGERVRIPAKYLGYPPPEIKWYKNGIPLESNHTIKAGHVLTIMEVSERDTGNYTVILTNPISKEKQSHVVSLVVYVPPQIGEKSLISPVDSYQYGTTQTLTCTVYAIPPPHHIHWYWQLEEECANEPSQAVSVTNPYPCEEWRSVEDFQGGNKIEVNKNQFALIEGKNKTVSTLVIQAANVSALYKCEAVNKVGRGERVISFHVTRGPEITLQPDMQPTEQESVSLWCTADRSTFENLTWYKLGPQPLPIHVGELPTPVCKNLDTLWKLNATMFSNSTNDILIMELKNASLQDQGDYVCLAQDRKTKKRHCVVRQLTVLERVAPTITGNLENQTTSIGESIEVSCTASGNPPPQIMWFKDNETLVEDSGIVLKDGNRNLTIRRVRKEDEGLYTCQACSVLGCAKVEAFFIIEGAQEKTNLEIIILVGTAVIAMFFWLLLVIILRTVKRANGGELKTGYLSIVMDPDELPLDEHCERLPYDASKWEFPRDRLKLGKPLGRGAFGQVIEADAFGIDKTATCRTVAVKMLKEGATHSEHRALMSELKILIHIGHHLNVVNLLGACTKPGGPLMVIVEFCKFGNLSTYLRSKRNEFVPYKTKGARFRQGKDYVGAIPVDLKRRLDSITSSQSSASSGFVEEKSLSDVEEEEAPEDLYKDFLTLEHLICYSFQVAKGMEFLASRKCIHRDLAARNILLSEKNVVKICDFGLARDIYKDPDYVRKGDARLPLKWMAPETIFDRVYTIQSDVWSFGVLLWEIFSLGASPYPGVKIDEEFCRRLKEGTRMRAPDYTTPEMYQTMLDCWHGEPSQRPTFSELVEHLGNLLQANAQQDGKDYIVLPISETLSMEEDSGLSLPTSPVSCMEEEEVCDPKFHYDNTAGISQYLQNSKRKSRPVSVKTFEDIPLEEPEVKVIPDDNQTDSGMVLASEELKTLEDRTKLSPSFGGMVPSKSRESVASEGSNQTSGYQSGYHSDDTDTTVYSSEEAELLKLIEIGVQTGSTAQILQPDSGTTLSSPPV
Chain of Tyrosine-protein kinase receptor Tie-1 (Homo sapiens) (P35590 whole entry): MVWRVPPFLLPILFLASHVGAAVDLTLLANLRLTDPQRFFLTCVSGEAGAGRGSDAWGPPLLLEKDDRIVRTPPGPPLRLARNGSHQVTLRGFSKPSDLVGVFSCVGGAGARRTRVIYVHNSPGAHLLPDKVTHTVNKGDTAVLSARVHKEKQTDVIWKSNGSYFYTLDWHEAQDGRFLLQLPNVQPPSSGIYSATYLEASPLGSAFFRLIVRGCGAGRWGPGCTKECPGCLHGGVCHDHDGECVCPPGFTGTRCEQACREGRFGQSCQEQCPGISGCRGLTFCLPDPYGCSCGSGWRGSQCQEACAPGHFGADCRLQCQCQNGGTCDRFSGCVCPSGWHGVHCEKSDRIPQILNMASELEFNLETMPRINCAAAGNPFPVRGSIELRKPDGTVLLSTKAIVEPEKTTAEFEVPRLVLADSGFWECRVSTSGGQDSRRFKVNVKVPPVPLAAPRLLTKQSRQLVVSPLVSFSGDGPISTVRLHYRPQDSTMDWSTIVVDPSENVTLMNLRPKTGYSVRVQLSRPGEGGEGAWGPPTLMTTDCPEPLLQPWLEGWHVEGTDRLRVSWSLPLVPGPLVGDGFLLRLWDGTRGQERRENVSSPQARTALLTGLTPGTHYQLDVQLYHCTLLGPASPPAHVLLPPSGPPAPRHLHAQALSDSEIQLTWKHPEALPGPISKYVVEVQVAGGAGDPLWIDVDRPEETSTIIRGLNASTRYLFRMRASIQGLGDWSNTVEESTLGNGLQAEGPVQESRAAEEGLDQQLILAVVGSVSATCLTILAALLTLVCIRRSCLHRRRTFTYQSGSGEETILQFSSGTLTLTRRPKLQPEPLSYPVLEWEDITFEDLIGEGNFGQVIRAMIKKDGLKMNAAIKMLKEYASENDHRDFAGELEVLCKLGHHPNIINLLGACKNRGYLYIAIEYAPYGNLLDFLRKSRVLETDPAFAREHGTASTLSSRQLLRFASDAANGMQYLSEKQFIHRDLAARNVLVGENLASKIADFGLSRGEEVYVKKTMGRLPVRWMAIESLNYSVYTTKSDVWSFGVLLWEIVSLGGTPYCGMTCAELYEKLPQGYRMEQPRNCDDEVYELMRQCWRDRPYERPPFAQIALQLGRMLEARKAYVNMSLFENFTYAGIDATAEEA
Chain of Epidermal growth factor receptor (Homo sapiens) (P00533 whole entry): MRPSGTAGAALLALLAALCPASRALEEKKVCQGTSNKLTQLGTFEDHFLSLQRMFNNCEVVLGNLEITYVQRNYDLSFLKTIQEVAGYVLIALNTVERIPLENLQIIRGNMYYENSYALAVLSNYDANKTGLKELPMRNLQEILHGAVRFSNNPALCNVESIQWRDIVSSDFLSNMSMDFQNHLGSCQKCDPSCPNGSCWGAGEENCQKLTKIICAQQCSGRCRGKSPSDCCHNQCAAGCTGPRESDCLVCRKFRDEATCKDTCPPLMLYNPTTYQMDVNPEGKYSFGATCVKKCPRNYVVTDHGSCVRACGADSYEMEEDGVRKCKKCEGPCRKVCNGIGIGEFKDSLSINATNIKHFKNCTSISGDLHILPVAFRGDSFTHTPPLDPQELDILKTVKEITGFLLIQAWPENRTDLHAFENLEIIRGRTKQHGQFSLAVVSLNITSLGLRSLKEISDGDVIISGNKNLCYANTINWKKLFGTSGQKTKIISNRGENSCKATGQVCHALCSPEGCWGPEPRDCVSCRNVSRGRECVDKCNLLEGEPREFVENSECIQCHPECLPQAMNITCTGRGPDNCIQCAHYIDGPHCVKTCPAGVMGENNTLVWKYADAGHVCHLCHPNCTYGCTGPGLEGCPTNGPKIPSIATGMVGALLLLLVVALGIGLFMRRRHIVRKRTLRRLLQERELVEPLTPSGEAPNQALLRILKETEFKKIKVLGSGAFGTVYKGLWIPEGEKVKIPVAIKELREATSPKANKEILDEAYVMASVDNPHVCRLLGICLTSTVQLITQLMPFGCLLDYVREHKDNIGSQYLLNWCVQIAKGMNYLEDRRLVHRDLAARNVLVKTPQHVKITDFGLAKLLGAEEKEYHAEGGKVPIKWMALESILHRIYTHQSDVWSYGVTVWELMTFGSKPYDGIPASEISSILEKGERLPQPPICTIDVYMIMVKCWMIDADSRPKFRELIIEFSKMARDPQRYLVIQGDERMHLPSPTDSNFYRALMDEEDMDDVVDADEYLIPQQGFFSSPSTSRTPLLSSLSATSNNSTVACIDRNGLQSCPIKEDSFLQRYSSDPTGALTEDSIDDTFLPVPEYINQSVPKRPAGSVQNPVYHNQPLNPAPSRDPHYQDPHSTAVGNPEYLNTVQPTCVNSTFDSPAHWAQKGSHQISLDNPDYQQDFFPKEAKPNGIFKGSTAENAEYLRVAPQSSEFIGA

Q: How did the EC50 (HUVEC [1]) turn out when CCN(CC)CCNC(=O)c1c(C)[nH]c(/C=C2\C(=O)Nc3ccc(F)cc32)c1C [SUNITINIB] was run?
A: Its EC50 is 645 nM.

Q: And the inhibition [2]?
A: The inhibition was “Active”.

Q: For O=c1[nH]c(CN2CCCCC2)nc2cc(-c3cn(Cc4ccccc4)c4ccccc34)sc12 [listing 1 of 2 here], which inhibition [3] is on record?
A: Its inhibition is “Active”.

Q: And the inhibition [4]?
A: The inhibition was “Active”.

Q: What about the inhibition [5] of the same compound?
A: Its inhibition is “Active”.

Q: What about the inhibition [6] of the same compound?
A: The inhibition was “Active”.

Q: What about the inhibition [7] of the same compound?
A: The inhibition was “Active”.

Q: What about the inhibition [8] of the same compound?
A: Its inhibition is “Active”.

Q: And the inhibition [9]?
A: Its inhibition is “Active”.

Q: And the inhibition [10]?
A: The inhibition was “Active”.

Q: O=c1[nH]c(CN2CCCCC2)nc2cc(-c3cn(Cc4ccccc4)c4ccccc34)sc12 [listing 2 of 2 here] was tested. Which IC50 [11] did it give?
A: Its IC50 is 2250 nM.

Q: Which Activity (HUVEC [12]) does the source give for O=C(O)C(O)C(O)C(=O)O.O=c1[nH]c(CN2CCCCC2)nc2cc(-c3cn(Cc4ccccc4)c4ccccc34)sc12 here?
A: Its Activity is 51%.

Q: And the EC50 (HUVEC [13]; Homo sapiens, HUVEC)?
A: Its EC50 is 12000 nM.

Q: What about the Activity (HUVEC [13]; human, huvec) of the same compound?
A: Its Activity is “Dose-dependent effect”.

Q: What about the EC50 (HUVEC [1]) of the same compound?
A: The EC50 was 31 nM.

Q: What about the Activity (HUVEC [14]) of the same compound?
A: The Activity was “Non-toxic”.

Q: What about the Activity (HUVEC [15]) of the same compound?
A: The Activity was 9%.
